Measured values reported in ChEMBL document CHEMBL3045365, “Chemical composition and antifungal activity of Salvia macrochlamys and Salvia recognita essential oils” (2006).

Experiments:
[1] = system: Colletotrichum acutatum; assay: Antifungal activity against Colletotrichum acutatum assessed as growth inhibition at 2 uL in 2 mM EtOH by direct bioautography
[2] = system: Colletotrichum fragariae; assay: Antifungal activity against Colletotrichum fragariae assessed as growth inhibition at 2 uL in 2 mM EtOH by direct bioautography
[3] = system: Colletotrichum gloeosporioides; assay: Antifungal activity against Colletotrichum gloeosporioides assessed as growth inhibition at 2 uL in 2 mM EtOH by direct bioautography
[4] = system: Colletotrichum gloeosporioides; assay: Antifungal activity against Colletotrichum gloeosporioides assessed as growth inhibition at 4 uL in 2 mM acetone by direct bioautography; format: functional
In short: (§1)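 Standards applied at 2 mM in 4 μL acetone onto silica TLC plates and tested by direct bioautography against each Colletotrichum species. Activity read as clear inhibitory zone size (mm), reported as mean ± SEM. Technical-grade fungicides at 2 mM in 2 μL EtOH served as internal standards. Runs repeated multiple times in dose- and non-dose-response formats.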

[5] = system: Colletotrichum fragariae; assay: Antifungal activity against Colletotrichum fragariae assessed as growth inhibition at 4 uL in 2 mM acetone by direct bioautography; format: functional
In short: as §1

[6] = system: Colletotrichum acutatum; assay: Antifungal activity against Colletotrichum acutatum assessed as growth inhibition at 4 uL in 2 mM acetone by direct bioautography; format: functional
In short: as §1

Compound	inhibition zone (IZ) [1] [mm]	inhibition zone (IZ) [2] [mm]	inhibition zone (IZ) [3] [mm]	inhibition zone (IZ) [4] [mm]	inhibition zone (IZ) [5] [mm]	inhibition zone (IZ) [6] [mm]
CO/C=C(/C(=O)OC)c1ccccc1Oc1cc(Oc2ccccc2C#N)ncn1 [AZOXYSTROBIN]	24.33	19.33	28.33	–	–	–
CCCCNC(=O)n1c(NC(=O)OC)nc2ccccc21 [BENOMYL]	18	18.33	19.33	–	–	–
CC1(C)[C@H]2CC[C@]1(C)C(=O)C2 [(-)-CAMPHOR]	–	–	–	0	0	0
CC1(C)[C@H]2CC[C@]1(C)[C@H](O)C2 [(-)-BORNEOL]	–	–	–	0	0	0
CC12CCC(CC1=O)C2(C)C (stereo not drawn) [CAMPHOR]	–	–	–	0	0	0
Cc1ccc(C(C)C)c(O)c1 [THYMOL]	–	–	–	0	0	0
CC1(C)C2CCC1(C)C(O)C2 (stereo not drawn) [BORNEOL]	–	–	–	0	0	0
Cc1cc(C2CC2)nc(Nc2ccccc2)n1 [CYPRODINIL]	29.33	30.33	29.33	–	–	–
Cc1ccc(C(C)C)cc1O [CARVACROL]	–	–	–	3.5	3.4	4.5
CC12CCC(CC1)C(C)(C)O2 [EUCALYPTOL]	–	–	–	0	0	0
O=C1C2CC=CCC2C(=O)N1SC(Cl)(Cl)Cl (stereo not drawn) [CAPTAN]	14.67	15	10.33	–	–	–
